# Results from different studies.
# Compare with care: the assays were run in different laboratories.
# Target: Mitogen-activated protein kinase kinase kinase kinase 5 (MAP4K5, Homo sapiens, UniProt Q9Y4K4)
Compound,read-out,action,technique,concentration,measurement,value
CNC(=O)c1cc2c(Oc3ccc(NC(=O)C4(C(=O)Nc5ccc(F)cc5)CC4)cc3)ccnc2cc1OC,enzyme activity,inhibitor,radiometric,1 µM,inhibition,89%
CN(C)c1nccc(-c2cnc3ncccn23)n1,binding,,,1 µM,remaining binding,100%
CC(C)(C)c1nc2c(s1)c1nc(N)ncc1c1ccc(NS(=O)(=O)c3c(F)cccc3F)c(F)c12,enzyme activity,inhibitor,radiometric,1 µM,remaining activity,87%
O=C1NC(=O)c2cc(Nc3ccc(F)cc3)c(Nc3ccc(F)cc3)cc21,cell-free assay,,,0.5 µM,remaining signal,89.5%
Cc1ccc(C(=O)Nc2ccc(CN3CCN(C)CC3)c(C(F)(F)F)c2)cc1C#Cc1cnc2cccnn12,enzyme activity,inhibitor,,23.5 nM,remaining activity,69%
Cc1ccc(NC(=O)c2ccc(CN3CCN(C)CC3)cc2)cc1Nc1nc(-c2cccnc2)cs1,cell-free assay,,,0.5 µM,remaining signal,97%
c1ccc(N2CCN(Cc3nc4ccccc4[nH]3)CC2)nc1,binding,,competition with immobilised ligand,1 µM,remaining binding,100%
Nc1ncnc2occ(-c3ccc(NC(=O)Nc4cc(C(F)(F)F)ccc4F)cc3)c12,cell-free assay,inhibitor,,20 µM,remaining signal,0%
CS(=O)(=O)c1cc(C2(NC(=O)c3cncc4c3cnn4-c3ccc(F)cc3)CC2)ccn1,cell-free assay,,competition with immobilised ligand,1 µM,remaining binding,98%
FC(F)(F)Oc1cccc(-c2cnc3ccc(-c4ccncc4)nn23)c1,enzyme activity,inhibitor,radiometric,1 µM,activity vs control,110%
C[C@@H]1CN(c2cc(-c3n[nH]c4ccc(OC5(C)CC5)cc34)ncn2)C[C@H](C)O1,cell-free assay,,competition with immobilised ligand,0.1 µM,remaining binding,100%
COc1cc2ncnc(Nc3ccc(Oc4ccccc4)c(C)c3C)c2cc1OC,enzyme activity,inhibitor,,1 µM,inhibition,-2%
Cc1nc(N2CC[C@@H](O)C2)ncc1-c1cc(C(F)(F)F)cc2[nH]ncc12,binding,,competition with immobilised ligand,1 µM,remaining binding,75%
O=C1Nc2ccc(Cl)cc2C1=Cc1cc(Cl)c(O)c(Cl)c1,cell-free assay,,,0.5 µM,remaining signal,75.9%
Cc1cc(NC(=O)c2cccc(S(F)(F)(F)(F)F)c2)cc(-n2ccn3nc(-c4cccnc4)cc23)c1,cell-free assay,,competition with immobilised ligand,1 µM,remaining binding,100%
COc1cc(Nc2cnc(C#N)c(O[C@H](C)CN(C)C)n2)ncc1-c1cnn(C)c1,enzyme activity,inhibitor,radiometric,1 µM,remaining activity,46%
CNC(=O)Nc1ccc2c(c1)CC[C@@]21OC(=O)N(CC(=O)N(Cc2ccc(F)cc2)[C@@H](C)C(F)(F)F)C1=O,cell-free assay,,competition with immobilised ligand,1 µM,remaining binding,88%
Cc1sc(C(=O)NC2COC2)cc1-n1cc(NC(=O)Nc2c(F)cccc2Cl)cn1,enzyme activity,inhibitor,,10 µM,remaining activity,98.4%
